The whole screen tested about 360,000 compounds, of which about 500 (0.14%) were called active.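 The calls were made as follows: active = mean inhibition of at least 70% across replicates, with every replicate also reaching that level; inconclusive = mean inhibition reaches 70% but some replicates fall short; inactive = mean inhibition below 70%.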 Many of the other results were omitted from the sample, so actives are more common in it than they were.

Sequence of Protein S100-A4 (Homo sapiens) (P26447 whole entry, looked up): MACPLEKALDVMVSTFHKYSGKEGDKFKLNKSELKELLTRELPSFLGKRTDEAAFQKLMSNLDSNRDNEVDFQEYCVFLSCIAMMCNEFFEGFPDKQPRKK

The target in this assay is Protein S100-A4 (Homo sapiens) (UniProt P26447). Put plainly: human S100A4 protein-peptide interaction blockers – biochemical, fluorescence polarization, TAMRA-MyoIIA peptide, primary screen (AID 652163). The conditions noted are these: at 10.7 µM, stronger effect = higher value. The essentials:
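Material: S100A4 monomer protein | Medium: HEPES pH 7.2 with CaCl2, KCl, NaCl, DTT, Triton | Reagent: Labelled myosin peptide probe, 5 nM | Doses: One dose per compound | Times: 5 min incubation before reading | Benchmarks: Neutral control DMSO, positive control TFP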
For orientation: inhibition means the relative decrease from the control value, in per cent. `C[C@@H]1CCCCO[C@H](CN(C)C(=O)Nc2ccc3c(c2)OCO3)[C@H](C)CN([C@H](C)CO)C(=O)c2cc(NS(C)(=O)=O)ccc2O1`: the inhibition is -0.157% (inactive). The same measure for `CC(C)CC#Cc1ccc([C@@H]2[C@@H](CO)N3C(=O)CN(C(=O)Nc4ccc(F)cc4)C[C@H]23)cc1`: -1.01% (inactive); for `COc1ccccc1-c1cnc2c(c1)C(=O)N([C@@H](C)CO)C[C@H](C)[C@H](CN(C)CC1CCOCC1)O2`: -4.73% (inactive). The figure for `N#C[C@@H]1[C@@H](c2ccc(-c3ccccc3)cc2)[C@@H](CO)N1C(=O)Cc1ccccc1` is 9.02% (inactive); for `CCCNC(=O)N1C[C@H](O)COC[C@H]2O[C@@H](CC(=O)NCc3ccncn3)CC[C@@H]21` it is 1.59% (inactive); for `C[C@@H]1CN([C@H](C)CO)C(=O)c2cccc(NC(=O)C3CCCCC3)c2O[C@@H]1CN(C)C(=O)NC1CCCCC1` it is 1.54% (inactive). The same measure for `COCC#Cc1ccc([C@@H]2[C@H]3CN(C(=O)C4CCOCC4)CC(=O)N3[C@H]2CO)cc1`: 10.1% (inactive). For `N#C[C@@H]1[C@H](c2ccccc2C2=CCCCC2)[C@@H](CO)N1S(=O)(=O)c1cccc(F)c1`, the inhibition is 124% (active). The figure for `Cc1noc(C)c1NC(=O)Nc1ccc2c(c1)C(=O)N([C@H](C)CO)C[C@H](C)[C@@H](CN(C)S(C)(=O)=O)OCCCC[C@H](C)O2` is 7.29% (inactive); for `O=C(c1cnccn1)N1CC(=O)N2[C@H](C1)[C@@H](c1ccc(C#CC3CCCC3)cc1)[C@@H]2CO` it is -1.65% (inactive); for `CN1c2ccc(-c3ccccc3)cc2[C@@H]2[C@@H](CCN2C(=O)c2ccccc2)[C@H]1CO` it is 80% (active).

Turning to `COc1cccc(NC(=O)c2ccc3c(SCC(=O)O)c4c(nc3c2)CCCC4)c1`, the inhibition was 6.49% (inactive).

As for `COC(=O)C(CC#Cc1ccc2c(c1)[C@]1(C(=O)N2)[C@H](c2ccccc2OCCO)N2[C@H](c3ccccc3)[C@H](c3ccccc3)OC(=O)[C@H]2[C@@H]1C(N)=O)C(=O)OC`, the inhibition was -5.68% (inactive). The same measure for `COc1cccc2c1C(=O)c1c(O)c3c(c(O)c1C2=O)CC(O)(C(C)=NNC(=O)c1ccc(Cl)c(Cl)c1)CC3OC1CC(N)C(O)C(C)O1` (stereo unspecified): 189% (active); for `CN1c2ccc(-c3cccc(F)c3)cc2[C@H]2[C@H](CCN2C(=O)c2cccc(F)c2)[C@H]1CO`: -3.81% (inactive); for `CC(=O)N(C)C[C@@H]1Oc2cc(-c3cccc(F)c3)ccc2S(=O)(=O)N([C@H](C)CO)C[C@H]1C`: -20.8% (inactive).

As to `Cn1cnc(S(=O)(=O)N2C[C@@H](O)COC[C@@H]3O[C@H](CC(=O)NC4CCC4)CC[C@H]32)c1`, the inhibition is 0.326% (inactive).

Turning to `O=C(Cc1ccccc1)N1C[C@H]2[C@@H](c3ccccc31)[C@H](CO)N2C(=O)c1ccc(F)cc1`, the inhibition was 7.78% (inactive).

For the compound `Cc1noc(C)c1S(=O)(=O)N(C)C[C@H]1OCCCC[C@H](C)Oc2ccc(NS(=O)(=O)c3ccccc3)cc2C(=O)N([C@H](C)CO)C[C@@H]1C`, the inhibition is 106% (active). The figure for `CCCC(=O)Nc1ccc2c(c1)C(=O)N(C)C[C@H](OC)[C@@H](C)CN(C(C)=O)[C@H](C)CO2` is 3.22% (inactive). The figure for `C[C@H](CO)N1C[C@H](C)[C@@H](CN(C)Cc2ccncc2)Oc2cc(Br)ccc2S1(=O)=O` is -8.65% (inactive); for `CN(C)C(=O)C[C@H]1C[C@@H]2c3cc(NC(=O)NC4CCCCC4)ccc3O[C@@H]2[C@@H](CO)O1` it is 12.2% (inactive). The same measure for `O=C(N[C@@H]1CC[C@@H](CC(=O)N2CCc3ccccc3C2)O[C@@H]1CO)C1CCOCC1`: 13.9% (inactive); for `CCCN1C[C@@H](C)[C@@H](OC)CN(C)C(=O)c2cc(NC(=O)CC(F)(F)F)ccc2OC[C@H]1C`: -32.9% (inactive). Consider `CC(C)NC(=O)N[C@@H]1CC[C@@H](CCNS(=O)(=O)Cc2ccccc2)O[C@@H]1CO`, for which the inhibition is -2.44% (inactive). The figure for `C[C@H](CO)N1C[C@H](C)[C@@H](CN(C)CC2CC2)Oc2ccc(NC(=O)CCCN(C)C)cc2CC1=O` is -0.322% (inactive); for `C[C@H]1CCCCO[C@@H](CN(C)C(=O)C2CCCCC2)[C@@H](C)CN([C@@H](C)CO)C(=O)c2cc(NS(=O)(=O)c3cccs3)ccc2O1` it is -3.65% (inactive). For the compound `COCC(=O)N1[C@H](CO)[C@H](c2ccccc2)C12CN(C(=O)NC1CCCCC1)C2`, the inhibition is 14.7% (inactive). For the compound `C[C@H]1CN([C@@H](C)CO)C(=O)c2cccc(NC(=O)c3ccncc3)c2O[C@H]1CN(C)C`, the inhibition is 13.8% (inactive). Take `COc1ccc(CCNC(=O)CN(c2ccccc2)S(=O)(=O)c2ccccc2)cc1`: the inhibition was 0.0805% (inactive). On to `C[C@H]1CN([C@@H](C)CO)C(=O)CCCn2cc(nn2)CO[C@H]1CN(C)S(=O)(=O)c1ccc2ccccc2c1`, for which the inhibition was 1.04% (inactive).

Turning to `C[C@@H]1CN([C@@H](C)CO)C(=O)c2cc(NC(=O)c3ccncc3)ccc2O[C@@H]1CN(C)Cc1ccncc1`, the inhibition is 106% (active). With `CC(C)NC(=O)N(C)C[C@@H]1Oc2cc(C#C[C@H](C)O)ccc2S(=O)(=O)N([C@@H](C)CO)C[C@H]1C`, the inhibition is -1.62% (inactive). The same measure for `C[C@H]1CN([C@@H](C)CO)C(=O)Cc2cc(NS(=O)(=O)c3cn(C)cn3)ccc2O[C@@H]1CN(C)C(=O)Nc1ccc2c(c1)OCO2`: 1.37% (inactive). In the case of `CCCNC(=O)N1[C@@H]2CN(C)c3ccccc3[C@@H]2[C@@H]1CO`, the inhibition was 7.1% (inactive).

For `C[C@@H]1CN([C@H](C)CO)C(=O)c2cc(NC(=O)Nc3ccc(F)cc3)ccc2O[C@@H](C)CCCCO[C@H]1CN(C)Cc1ccc(Cl)c(Cl)c1`, the inhibition is 4.63% (inactive). The same measure for `CN1c2ccc(-c3ccccc3)cc2[C@@H]2[C@@H](CCN2C(=O)c2ccncc2)[C@@H]1CO`: 0.924% (inactive). The figure for `CN1C(=O)c2cc(NC(=O)C3CCC3)ccc2OC[C@@H]2O[C@@H](CC(=O)NCc3ccccc3F)CC[C@@H]21` is 88.8% (active); for `COc1cccc(C#Cc2cnc3c(c2)C(=O)N([C@@H](C)CO)C[C@H](C)[C@H](CN(C)CC2CC2)O3)c1` it is -46.8% (inactive). With `Cc1noc(C)c1S(=O)(=O)Nc1ccc2c(c1)C(=O)N([C@H](C)CO)C[C@H](C)[C@@H](CN(C)C(=O)CCC(F)(F)F)OCCCC[C@H](C)O2`, the inhibition was -11.4% (inactive). For the compound `CO[C@@H]1CN(C)C(=O)c2cc(NC(=O)c3ccccc3)ccc2OC[C@H](C)N(C(=O)CN(C)C)C[C@H]1C`, the inhibition is -0.975% (inactive).

The values are drawn from PubChem BioAssay AID652163 (Broad Institute, 2013).
